ChEMBL document CHEMBL1155477, “Benzothiophene containing Rho kinase inhibitors: Efficacy in an animal model of glaucoma” (Bioorg Med Chem Lett, 2010)
Converted amounts (≈) assume the structure as drawn. The source made the active and inactive calls. The calls are words filed in the database; no cut-off is given here.

Legend:
[1] = target: T1, Rho-associated protein kinase 1 (Homo sapiens, UniProt Q13464); experiment: Inhibition of ROCK1 assessed as ATP cunsumption
Target sequence in this assay (Q13464 whole entry): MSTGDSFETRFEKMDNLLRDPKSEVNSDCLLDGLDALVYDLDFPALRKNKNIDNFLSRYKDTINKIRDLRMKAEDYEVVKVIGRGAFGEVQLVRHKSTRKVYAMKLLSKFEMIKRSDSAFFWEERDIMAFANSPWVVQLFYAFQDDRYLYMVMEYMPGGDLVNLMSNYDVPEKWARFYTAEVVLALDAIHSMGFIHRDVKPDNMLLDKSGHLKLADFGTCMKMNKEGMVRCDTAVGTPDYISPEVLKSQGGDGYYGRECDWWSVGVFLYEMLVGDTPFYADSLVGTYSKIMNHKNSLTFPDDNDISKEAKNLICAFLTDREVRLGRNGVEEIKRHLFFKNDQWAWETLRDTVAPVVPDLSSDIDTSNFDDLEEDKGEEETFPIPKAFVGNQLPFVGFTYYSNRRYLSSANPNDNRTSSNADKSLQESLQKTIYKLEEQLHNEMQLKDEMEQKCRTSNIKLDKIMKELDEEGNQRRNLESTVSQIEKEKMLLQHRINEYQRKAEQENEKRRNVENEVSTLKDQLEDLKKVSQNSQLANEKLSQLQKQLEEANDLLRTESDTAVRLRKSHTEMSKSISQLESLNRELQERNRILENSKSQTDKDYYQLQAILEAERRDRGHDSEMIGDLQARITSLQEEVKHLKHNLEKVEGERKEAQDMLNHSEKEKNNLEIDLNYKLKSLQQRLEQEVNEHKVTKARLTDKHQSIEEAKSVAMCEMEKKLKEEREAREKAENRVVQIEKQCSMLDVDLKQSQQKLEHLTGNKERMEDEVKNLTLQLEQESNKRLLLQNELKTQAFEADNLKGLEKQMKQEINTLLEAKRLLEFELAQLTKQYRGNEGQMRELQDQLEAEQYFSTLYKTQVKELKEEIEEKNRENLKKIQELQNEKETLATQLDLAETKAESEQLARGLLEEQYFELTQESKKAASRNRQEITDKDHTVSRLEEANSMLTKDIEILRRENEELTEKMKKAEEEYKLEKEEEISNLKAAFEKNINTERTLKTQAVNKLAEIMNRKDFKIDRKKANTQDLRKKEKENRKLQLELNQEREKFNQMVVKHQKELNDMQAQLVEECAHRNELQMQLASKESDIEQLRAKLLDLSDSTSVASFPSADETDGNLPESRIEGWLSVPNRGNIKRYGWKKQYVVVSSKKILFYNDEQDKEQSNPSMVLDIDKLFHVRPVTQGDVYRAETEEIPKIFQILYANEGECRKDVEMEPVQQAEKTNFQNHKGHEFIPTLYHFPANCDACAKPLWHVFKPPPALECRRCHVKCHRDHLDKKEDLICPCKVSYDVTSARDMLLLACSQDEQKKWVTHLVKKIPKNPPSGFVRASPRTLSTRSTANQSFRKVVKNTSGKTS

[2] = target: T1, Rho-associated protein kinase 1; experiment: Inhibition of ROCK1 in human GTM3 cells up to 10 uM by impedance assay; assay type: cell-based
Target sequence in this assay (Q13464 2-1354 limits assumed): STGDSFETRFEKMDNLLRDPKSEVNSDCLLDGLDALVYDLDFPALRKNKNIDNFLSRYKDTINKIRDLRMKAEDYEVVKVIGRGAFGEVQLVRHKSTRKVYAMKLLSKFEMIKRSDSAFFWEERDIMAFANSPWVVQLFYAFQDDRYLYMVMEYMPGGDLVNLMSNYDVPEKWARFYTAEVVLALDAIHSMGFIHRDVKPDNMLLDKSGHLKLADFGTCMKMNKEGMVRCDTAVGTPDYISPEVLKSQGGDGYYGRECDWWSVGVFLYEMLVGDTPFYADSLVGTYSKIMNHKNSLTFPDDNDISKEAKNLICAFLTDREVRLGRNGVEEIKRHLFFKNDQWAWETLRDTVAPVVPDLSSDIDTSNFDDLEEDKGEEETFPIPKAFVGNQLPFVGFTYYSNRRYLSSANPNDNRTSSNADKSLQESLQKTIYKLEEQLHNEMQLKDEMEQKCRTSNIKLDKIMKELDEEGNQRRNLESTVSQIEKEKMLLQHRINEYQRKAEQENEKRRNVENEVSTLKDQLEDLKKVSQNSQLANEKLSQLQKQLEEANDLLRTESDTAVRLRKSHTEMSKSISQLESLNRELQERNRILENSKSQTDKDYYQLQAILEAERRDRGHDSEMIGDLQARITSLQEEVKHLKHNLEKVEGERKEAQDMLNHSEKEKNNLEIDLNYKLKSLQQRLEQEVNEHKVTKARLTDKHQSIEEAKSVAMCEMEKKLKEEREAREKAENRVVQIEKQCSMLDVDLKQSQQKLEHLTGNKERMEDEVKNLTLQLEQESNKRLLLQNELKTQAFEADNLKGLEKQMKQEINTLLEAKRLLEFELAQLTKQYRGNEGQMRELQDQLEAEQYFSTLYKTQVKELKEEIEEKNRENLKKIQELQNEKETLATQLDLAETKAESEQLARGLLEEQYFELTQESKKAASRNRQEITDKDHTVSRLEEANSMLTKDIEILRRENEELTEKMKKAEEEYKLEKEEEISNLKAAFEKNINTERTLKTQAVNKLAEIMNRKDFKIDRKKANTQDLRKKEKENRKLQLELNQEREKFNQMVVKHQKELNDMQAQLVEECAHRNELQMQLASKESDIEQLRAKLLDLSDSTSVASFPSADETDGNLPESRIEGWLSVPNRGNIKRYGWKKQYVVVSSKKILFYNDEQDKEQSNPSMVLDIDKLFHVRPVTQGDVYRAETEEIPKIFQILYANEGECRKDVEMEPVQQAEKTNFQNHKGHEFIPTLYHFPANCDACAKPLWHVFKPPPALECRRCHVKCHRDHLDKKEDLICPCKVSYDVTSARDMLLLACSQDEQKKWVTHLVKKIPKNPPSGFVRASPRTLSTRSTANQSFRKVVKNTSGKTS

Cynomolgus monkey [3] = experiment: Reduction of intraocular pressure in laser-induced ocular hypertensive cynomolgus monkey at 250 ug/eye after 1 hr; assay type: functional, Macaca fascicularis; design: scale not given: the % may be the effect or the level left
Cynomolgus monkey [4] = experiment: Reduction of intraocular pressure in laser-induced ocular hypertensive cynomolgus monkey at 250 ug/eye after 3 hrs; assay type: functional, Macaca fascicularis; design: scale not given: the % may be the effect or the level left
Cynomolgus monkey [5] = experiment: Reduction of intraocular pressure in laser-induced ocular hypertensive cynomolgus monkey at 250 ug/eye after 6 hrs; assay type: functional, Macaca fascicularis; design: scale not given: the % may be the effect or the level left
Cynomolgus monkey [6] = experiment: Reduction of intraocular pressure in ocular hypertensive cynomolgus monkey at 250 ug/eye after 1 hr; assay type: functional, Macaca fascicularis; design: scale not given: the % may be the effect or the level left
Cynomolgus monkey [7] = experiment: Reduction of intraocular pressure in ocular hypertensive cynomolgus monkey at 250 ug/eye after 3 hrs; assay type: functional, Macaca fascicularis; design: scale not given: the % may be the effect or the level left
Cynomolgus monkey [8] = experiment: Reduction of intraocular pressure in ocular hypertensive cynomolgus monkey at 250 ug/eye after 6 hrs; assay type: functional, Macaca fascicularis; design: scale not given: the % may be the effect or the level left
[9] = target: T1, Rho-associated protein kinase 1; experiment: Inhibition of ROCK1 assessed as ATP cunsumption relative to control
How it was run: (§1)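 ROCK1 enzyme reaction in 20 mM Tris-HCl pH 7.5, 10 mM MgCl2, 0.4 mM CaCl2, 0.15 mM EGTA, 0.1 mg/ml BSA. Compounds are run as an 11-point half-log series (final top 96 µM, 1% DMSO, 2–4 replicate wells) for 2 h at 30 °C. Readout is Easylite luminescence, normalized to DMSO and HMN-1152 controls. Values are means of ≥2 independent experiments.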
Target sequence in this assay (Q13464 2-1354 limits assumed): as above

GTM3 [10] = experiment: Change in cellular morphology of human GTM3 cells assessed as decrease in vinculin staining density by immunofluorescence relative to control; assay type: functional, cell-based
How it was run: (§2)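 GTM-3 cells plated on glass coverslips one day before use, exposed to compound or DMSO control for 3 h, fixed in 2% paraformaldehyde in PBS 10 min at rt, then indirect immunofluorescence with anti-vinculin mAb and Alexa-488 anti-mouse F(ab')2 secondary; vinculin staining density and intensity compared with DMSO-treated cells.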

GTM3 [11] = experiment: Change in cellular morphology of human GTM3 cells assessed as decrease in vinculin staining intensity by immunofluorescence relative to control; assay type: functional, cell-based; how it was run: as §2
[12] = target: T1, Rho-associated protein kinase 1; experiment: Inhibition of ROCK1 assessed as ATP cunsumption at 96 uM relative to control; how it was run: as §1
Target sequence in this assay (Q13464 2-1354 limits assumed): as above

[13] = Cytotoxicity against human GTM3 cells up to 30 uM after 24 hrs; assay type: cell-based; conditions: gtm3, 24 h
[14] = Aqueous solubility of the compound; assay type: physicochemical; conditions: water (aqueous)
[15] = target: Aurora kinase B (Homo sapiens) (UniProt Q96GD4); experiment: Inhibition of aurora B at 10 uM
How it was run: (§3)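 Single-concentration screen at 10 µM in functional assays of a commercial kinase panel; percent inhibition reported when at least 50%.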

[16] = target: Ribosomal protein S6 kinase alpha-5 (Homo sapiens) (UniProt O75582); experiment: Inhibition of MSK1 at 10 uM; how it was run: as §3
[17] = target: Ribosomal protein S6 kinase beta-1 (Homo sapiens) (UniProt P23443); experiment: Inhibition of p70S6K at 10 uM; how it was run: as §3
[18] = Inhibition of PKA at 10 uM
[19] = target: Serine/threonine-protein kinase N1 (Homo sapiens) (UniProt Q16512); experiment: Inhibition of PKN1 at 10 uM; how it was run: as §3
[20] = target: T2, Serine/threonine-protein kinase Sgk1 (Homo sapiens) (UniProt O00141); experiment: Inhibition of SGk1 at 10 uM; how it was run: as §3
T2 sequence (whole entry): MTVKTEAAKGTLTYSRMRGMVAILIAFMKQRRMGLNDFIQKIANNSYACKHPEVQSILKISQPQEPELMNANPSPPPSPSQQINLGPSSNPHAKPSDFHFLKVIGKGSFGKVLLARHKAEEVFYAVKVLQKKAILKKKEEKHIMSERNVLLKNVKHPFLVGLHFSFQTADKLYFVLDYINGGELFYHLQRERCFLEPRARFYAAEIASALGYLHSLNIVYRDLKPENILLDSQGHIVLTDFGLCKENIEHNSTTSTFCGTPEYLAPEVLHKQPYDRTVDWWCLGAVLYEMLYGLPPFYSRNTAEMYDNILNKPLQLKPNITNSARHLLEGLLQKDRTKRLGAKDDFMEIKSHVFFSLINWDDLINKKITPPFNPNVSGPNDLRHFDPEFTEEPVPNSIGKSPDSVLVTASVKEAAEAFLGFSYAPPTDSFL

[21] = target: T1, Rho-associated protein kinase 1; experiment: Inhibition of ROCK1 assessed as ATP cunsumption at 96 uM; how it was run: as §1
Target sequence in this assay (Q13464 2-1354 limits assumed): as the sequence (Q13464 2-1354 limits assumed) above

Chain of Aurora kinase B (Homo sapiens) (Q96GD4 whole entry): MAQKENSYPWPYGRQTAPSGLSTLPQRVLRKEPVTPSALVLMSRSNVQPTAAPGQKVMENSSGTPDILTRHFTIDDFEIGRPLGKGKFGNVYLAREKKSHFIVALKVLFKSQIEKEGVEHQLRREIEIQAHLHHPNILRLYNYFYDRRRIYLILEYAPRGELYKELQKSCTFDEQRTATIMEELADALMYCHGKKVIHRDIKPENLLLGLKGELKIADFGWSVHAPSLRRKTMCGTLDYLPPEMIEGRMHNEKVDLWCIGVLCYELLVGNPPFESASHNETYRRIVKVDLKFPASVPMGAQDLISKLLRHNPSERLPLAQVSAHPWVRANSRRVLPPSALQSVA
Chain of Ribosomal protein S6 kinase beta-1 (Homo sapiens) (P23443 whole entry, looked up): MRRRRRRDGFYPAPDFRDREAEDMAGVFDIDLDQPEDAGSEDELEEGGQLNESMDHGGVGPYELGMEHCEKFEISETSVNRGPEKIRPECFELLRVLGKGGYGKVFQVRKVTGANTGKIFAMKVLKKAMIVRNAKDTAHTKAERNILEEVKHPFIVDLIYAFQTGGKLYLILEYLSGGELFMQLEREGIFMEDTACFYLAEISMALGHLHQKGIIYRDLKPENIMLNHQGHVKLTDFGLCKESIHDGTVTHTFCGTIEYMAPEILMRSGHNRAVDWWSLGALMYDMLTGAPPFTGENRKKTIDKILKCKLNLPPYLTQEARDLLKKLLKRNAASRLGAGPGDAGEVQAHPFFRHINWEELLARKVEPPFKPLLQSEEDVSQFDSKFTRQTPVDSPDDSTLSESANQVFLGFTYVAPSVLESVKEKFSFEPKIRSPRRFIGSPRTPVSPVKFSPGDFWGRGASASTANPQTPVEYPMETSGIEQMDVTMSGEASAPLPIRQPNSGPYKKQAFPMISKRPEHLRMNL
Chain of Serine/threonine-protein kinase N1 (Homo sapiens) (Q16512 2-942 limits assumed): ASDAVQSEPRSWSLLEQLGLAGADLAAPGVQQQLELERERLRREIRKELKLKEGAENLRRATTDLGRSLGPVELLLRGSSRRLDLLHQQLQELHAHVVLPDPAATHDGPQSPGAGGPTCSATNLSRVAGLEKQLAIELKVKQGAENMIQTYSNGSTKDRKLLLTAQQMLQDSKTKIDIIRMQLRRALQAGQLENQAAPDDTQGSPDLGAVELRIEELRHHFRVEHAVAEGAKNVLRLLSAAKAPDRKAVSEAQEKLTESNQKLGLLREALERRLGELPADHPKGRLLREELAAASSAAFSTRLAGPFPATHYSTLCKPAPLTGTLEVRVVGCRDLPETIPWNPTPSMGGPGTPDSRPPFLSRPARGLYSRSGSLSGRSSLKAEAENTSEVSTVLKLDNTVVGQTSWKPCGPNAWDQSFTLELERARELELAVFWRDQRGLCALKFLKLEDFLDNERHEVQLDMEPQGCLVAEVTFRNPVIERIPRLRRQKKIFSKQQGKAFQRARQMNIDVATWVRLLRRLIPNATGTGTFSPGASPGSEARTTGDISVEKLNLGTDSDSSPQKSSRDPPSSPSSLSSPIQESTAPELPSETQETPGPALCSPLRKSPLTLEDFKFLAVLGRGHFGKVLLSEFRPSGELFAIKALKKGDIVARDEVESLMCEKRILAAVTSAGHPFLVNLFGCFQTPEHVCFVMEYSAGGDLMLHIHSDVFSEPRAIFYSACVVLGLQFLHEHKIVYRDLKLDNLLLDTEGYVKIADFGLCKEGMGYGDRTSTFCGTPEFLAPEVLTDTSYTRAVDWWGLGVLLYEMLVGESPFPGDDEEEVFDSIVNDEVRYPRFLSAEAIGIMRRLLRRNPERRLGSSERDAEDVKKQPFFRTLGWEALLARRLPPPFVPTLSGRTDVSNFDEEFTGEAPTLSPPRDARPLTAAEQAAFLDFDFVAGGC

Cc1c(-c2ccnc(N)n2)sc2ccc(C(N)c3cccc(Cl)c3)cc12 (racemic)
IC50 [1]: 0.03 µM

Cc1c(-c2ccnc3[nH]ccc23)sc2ccc(Cl)cc12
IC50 [1]: 7.1 µM | inhibition [2]: inactive

COC(=O)c1cccc(Cc2ccc3sc(-c4ccnc(N)n4)c(C)c3c2)c1
IC50 [1]: 10 µM

Cc1c(-c2ccnc(N)n2)sc2ccc(C(N)c3ccccc3)cc12 (racemic)
IC50 [1]: 0.02 µM

Cc1c(-c2ccnc(N)n2)sc2ccc(C(N)CC(C)C)cc12 (racemic)
IC50 [1]: 0.03 µM

CCCC(N)c1ccc2sc(-c3ccnc(N)n3)c(C)c2c1 (racemic)
IC50 [1]: 0.02 µM | Activity (Cynomolgus monkey [3]): -19.6% | Activity (Cynomolgus monkey [4]): -24.1% | Activity (Cynomolgus monkey [5]): -26% | Activity (Cynomolgus monkey [6]): -20% | Activity (Cynomolgus monkey [7]): -13.9% | Activity (Cynomolgus monkey [8]): -12%

Cc1c(-c2ccnc(N)n2)sc2ccc(C(N)C(C)C)cc12 (racemic)
IC50 [1]: 0.06 µM

COc1ccc(C(N)c2ccc3sc(-c4ccnc(N)n4)c(C)c3c2)cc1 (racemic)
IC50 [1]: 0.09 µM | Emax [9]: 56%

COc1ccc(Cc2ccc3sc(-c4ccnc(N)n4)c(C)c3c2)cc1
IC50 [1]: 7.2 µM

Cc1cncc2cccc(S(=O)(=O)N3CCCNCC3C)c12 (stereo not drawn)
Activity (GTM3 [10]): Active | Activity (GTM3 [11]): Active

Cc1c(-c2ccnc(N)n2)sc2ccccc12
IC50 [1]: 2.9 µM

COc1cccc(C(N)c2ccc3sc(-c4ccnc(N)n4)c(C)c3c2)c1 (racemic)
IC50 [1]: 0.02 µM | Emax [9]: 46%

Cc1c(-c2ccnc(N)n2)sc2ccc(-c3ccccc3)cc12
IC50 [1]: 4.2 µM | Emax [12]: 35%

Cc1c(-c2ccncc2)sc2ccc(Cl)cc12
IC50 [1]: 28 µM | inhibition [2]: inactive

Cc1c(-c2c[nH]c3ncccc23)sc2ccc(Cl)cc12
IC50 [1]: > 10 µM | inhibition [2]: inactive

Cc1c(-c2ccnc(N)n2)sc2ccc(Cl)cc12
IC50 [1]: 1.5 µM | inhibition [2]: inactive

O=S(=O)(c1cccc2c(I)cccc12)N1CCCNCC1
IC50 [1]: 38 µM

Cc1c(-c2ccnc(N)n2)sc2ccc(CN)cc12
IC50 [1]: 2.2 µM

Cc1c(-c2ccnc(N)n2)sc2ccc(Cc3cccc(C(F)(F)F)c3)cc12
IC50 [1]: 8.6 µM

Cc1c(-c2ccnc(N)n2)sc2ccc(Cc3ccccc3)cc12
IC50 [1]: 0.58 µM

Cc1c(-c2ccnc(N)n2)sc2ccc(Cc3cccc(C(=O)O)c3)cc12
IC50 [1]: 0.06 µM

C[C@@H](N)c1ccc(C(=O)Nc2ccnc3[nH]ccc23)cc1 [Y-39983]
Activity [13]: Non-toxic

COc1ccccc1Cc1ccc2sc(-c3ccnc(N)n3)c(C)c2c1
IC50 [1]: 9.7 µM

Cc1cccc(C(N)c2ccc3sc(-c4ccnc(N)n4)c(C)c3c2)c1 (racemic)
IC50 [1]: 0.05 µM | Emax [9]: 67%

Cc1c(-c2ccnc(N)n2)sc2ccc(Nc3cccc(O)c3)cc12
solubility [14]: 30 µM (≈ 10.5 µg/mL)

Cc1c(-c2ccnc(N)c2)sc2ccc(Cl)cc12
IC50 [1]: 8.3 µM | Emax [9]: 44% | inhibition [2]: inactive

Cc1c(-c2ccnc(N)n2)sc2ccc(Cc3cccc(O)c3)cc12
IC50 [1]: 0.02 µM | inhibition [15]: 82% | inhibition [16]: 94% | inhibition [17]: 55% | inhibition [18]: 67% | inhibition [19]: 53% | inhibition [20]: 61% | solubility [14]: 10 µM (≈ 3.47 µg/mL)

Cc1c(-c2cc(N)ncn2)sc2ccc(Cl)cc12
IC50 [1]: 13 µM | inhibition [2]: inactive

CNc1nccc(-c2sc3ccc(Cl)cc3c2C)n1
IC50 [1]: 1.2 µM | Emax [9]: 17% | inhibition [2]: inactive

Cc1c(-c2ccnc(N(C)C)n2)sc2ccc(Cl)cc12
IC50 [1]: > 100 µM | Activity [21]: inactive | inhibition [2]: inactive

CCC(N)c1ccc2sc(-c3ccnc(N)n3)c(C)c2c1 (racemic)
IC50 [1]: 0.14 µM

Cc1c(-c2ccnc(N)n2)sc2ccc(C(C)N)cc12 (racemic)
IC50 [1]: 0.4 µM

COc1cccc(Cc2ccc3sc(-c4ccnc(N)n4)c(C)c3c2)c1
IC50 [1]: 0.23 µM | solubility [14]: 40 µM (≈ 14.5 µg/mL)
